Assay results from ChEMBL document CHEMBL1122013, “Inhibitors of gastric acid secretion: 3,4-diamino-1,2,5-thiadiazole 1-oxides and 1,1-dioxides as urea equivalents in a series of histamine H2-receptor antagonists” (J Med Chem, 1982).
Where “and” joins values, the source holds several entries; their conditions need not be identical. Equal entries are not always repeated.

How the values were obtained:
[1] = Slope value of the compound
[2] = target: Histamine H2 receptor (Cavia porcellus) (UniProt P47747); experiment: In vitro inhibition of Histamine H2 receptor by measuring its ability to block dimaprit-stimulated chronotropic response of guinea pig atrium strips; format: tissue-based; details: Cardiac atrium
Canis familiaris [3] = experiment: Inhibition of acid output in dogs (iv); format: functional; details: Canis lupus familiaris
Outline: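 Dogs with gastric fistula under histamine stimulation. The compound is dissolved in aqueous vehicle with 1 equiv of HCl. It is given orally (po), or intravenously (iv) immediately before histamine. Acid secretion is measured over the period of maximum effect, 0-30 min after histamine. ED50 and confidence limits come from analysis of variance over four dose levels, with 3-5 dogs per dose.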

[4] = target: Histamine H2 receptor (Cavia porcellus) (UniProt P47747); details: Cardiac atrium
Histamine H2 receptor = Histamine H2 receptor (Cavia porcellus, UniProt P47747); experiment: In vitro inhibition of Histamine H2 receptor by measuring its ability to block the histamine-stimulated adenylate cyclase of guinea pig hippocampal homogenate; format: tissue-based, Hippocampus
Canis familiaris [5] = experiment: Inhibition of acid output in dogs (po); format: functional; details: Canis lupus familiaris
Outline: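 Dogs with a gastric fistula, stimulated with histamine, were dosed orally with compound solubilized in aqueous vehicle containing 1 equiv of HCl. Gastric secretion was measured over the period of maximum effectiveness (0-30 min after histamine). ED50 and confidence limits came from analysis of variance across four dose levels with 3-5 dogs per dose.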

[6] = Ratio (po/iv) value of the compound; format: functional

Chain of Histamine H2 receptor (Cavia porcellus) (P47747 whole entry): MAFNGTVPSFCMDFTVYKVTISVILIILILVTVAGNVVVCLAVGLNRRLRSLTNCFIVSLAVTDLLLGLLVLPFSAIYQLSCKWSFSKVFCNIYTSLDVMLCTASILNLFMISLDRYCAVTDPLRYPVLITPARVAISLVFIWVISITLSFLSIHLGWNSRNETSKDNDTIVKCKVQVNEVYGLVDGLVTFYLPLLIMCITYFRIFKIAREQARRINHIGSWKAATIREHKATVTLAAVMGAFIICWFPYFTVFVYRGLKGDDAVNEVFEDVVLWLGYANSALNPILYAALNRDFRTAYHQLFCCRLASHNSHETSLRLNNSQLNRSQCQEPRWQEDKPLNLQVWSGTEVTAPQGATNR
Chain of Histamine H2 receptor (P47747 whole entry): as above

Nc1n[s+]([O-])nc1NCCCOc1cccc(CN2CCCCC2)c1 (stereo not given)
Slope [1]: 1.4 and 1.73

CN(C)Cc1ccc(CSCCNC2=NS(=O)(=O)N=C2N)o1
Slope [1]: 1.3 and 0.53

N=C(N)Nc1nc(CSCCNc2n[s+]([O-])nc2N)cs1 (stereo not given)
-Log KB [2]: 8.17
Slope [1]: 0.85

CNC(=C[N+](=O)[O-])NCCSCc1ccc(CN(C)C)o1 [RANITIDINE]
ED50 (Canis familiaris [3]): 0.04 mg/kg
-Log KB [4]: 7.32
Slope [1]: 1.6 and 0.76
Ki (Histamine H2 receptor): 501 nM
ED50 (Canis familiaris [5]): 0.42 mg/kg
Ratio [6]: 14

CN/C(=N\CCSCc1nc[nH]c1C)NC#N [CIMETIDINE]
ED50 (Canis familiaris [3]): 1.84 mg/kg
Slope [1]: 0.9 and 0.78

Cc1[nH]cnc1CSCCNc1n[s+]([O-])nc1N (stereo not given)
-Log KB [2]: 5.98
Slope [1]: 0.85

CN(C)Cc1ccc(CSCCNc2n[s+]([O-])nc2N)o1 (stereo not given)
Slope [1]: 1.1 and 0.55

CNc1n[s+]([O-])nc1NCCSCc1ccc(CN(C)C)o1 (stereo not given)
ED50 (Canis familiaris [3]): 0.05 mg/kg
-Log KB [2]: 7.85
Slope [1]: 1.03
ED50 (Canis familiaris [5]): 0.3 mg/kg
Ratio [6]: 6
